Laboratory results as given in ChEMBL document CHEMBL1125115 (J Med Chem, 1990).
Square brackets hold non-standard residues; d marks the D form. Peptide text beside a SMILES is read from it. GABA = NCCCC(=O)O

Key:
[1] = molecular target: Substance-P receptor (Cavia porcellus) (UniProt P30547); experiment: Antagonistic activity against the highly selective tachykinin receptor 1 in guinea pig ileum; type: functional, tissue-based
[2] = molecular target: T1, Substance-K receptor (Rattus norvegicus) (UniProt P16610); experiment: Antagonistic activity against the highly selective tachykinin receptor 2 in rat colon muscularis mucosae; type: functional
T1 sequence (whole entry): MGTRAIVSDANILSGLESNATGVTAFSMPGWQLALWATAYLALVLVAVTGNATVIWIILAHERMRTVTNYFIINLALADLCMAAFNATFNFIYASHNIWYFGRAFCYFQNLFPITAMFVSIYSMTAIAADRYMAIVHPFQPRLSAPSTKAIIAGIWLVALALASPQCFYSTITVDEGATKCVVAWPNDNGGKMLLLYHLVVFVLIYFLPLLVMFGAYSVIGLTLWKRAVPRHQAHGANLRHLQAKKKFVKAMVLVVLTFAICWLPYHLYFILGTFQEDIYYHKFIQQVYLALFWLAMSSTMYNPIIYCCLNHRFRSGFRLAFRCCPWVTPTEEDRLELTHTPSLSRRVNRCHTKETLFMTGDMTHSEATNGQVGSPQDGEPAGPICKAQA
How it was run: (§1)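 Rat colon muscularis mucosae, isotonic contractions at 35 °C with atropine, mepyramine, methysergide, indomethacin (1 µM each). Dose ratio from rightward shift of agonist concentration-response curve with antagonist present; pKB = log[DR - 1] - log[B], B = molar antagonist concentration.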

Substance-P receptor = Substance-P receptor (Cavia porcellus, UniProt P30547); experiment: Agonistic activity at neurokinin-1 (NK-1) receptor in guinea pig ileum longitudinal smooth muscle; type: functional, tissue-based
Substance-P receptor, sequence (P30547 whole entry): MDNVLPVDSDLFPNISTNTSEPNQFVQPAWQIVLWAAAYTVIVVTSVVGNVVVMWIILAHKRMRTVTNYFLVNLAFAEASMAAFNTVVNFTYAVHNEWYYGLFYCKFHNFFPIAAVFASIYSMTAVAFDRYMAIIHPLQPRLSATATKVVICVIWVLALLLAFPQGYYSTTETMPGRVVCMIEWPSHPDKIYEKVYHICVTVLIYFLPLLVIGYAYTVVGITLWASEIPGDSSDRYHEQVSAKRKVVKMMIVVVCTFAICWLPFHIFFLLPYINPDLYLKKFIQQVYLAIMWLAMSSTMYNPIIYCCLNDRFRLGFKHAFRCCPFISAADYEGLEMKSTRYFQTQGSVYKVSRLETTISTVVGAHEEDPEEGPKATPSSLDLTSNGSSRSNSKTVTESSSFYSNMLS
How it was run: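 Guinea pig ileum longitudinal smooth muscle-myenteric plexus strip (NK-1); isotonic contractions at 35 °C with atropine, mepyramine, methysergide and indomethacin (each 1 µM). Equipotent molar ratios converted to EC50 using mean EC50 of standard agonist.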

Substance-K receptor = molecular target: T2, Substance-K receptor (Rattus norvegicus, UniProt P16610); experiment: Agonist activity was measured at neurokinin-2 receptor in the rat colon muscularis mucosae; type: functional, tissue-based, Muscularis mucosa
T2 sequence (P16610 whole entry): T1 sequence (whole entry)
How it was run: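 Rat colon muscularis mucosae strip (NK-2); isotonic contractions at 35 °C with atropine, mepyramine, methysergide and indomethacin (each 1 µM). Equipotent molar ratios converted to EC50 using mean EC50 of standard agonist.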

[3] = molecular target: T1, Substance-K receptor (Rattus norvegicus); experiment: Antagonistic activity at tachykinin receptor 2 in the rat colon muscularis mucosae; C= Partial agonist; type: functional; conditions: filed as partial agonist; how it was run: as §1

Substance-P receptor (Cavia porcellus), sequence (P30547 whole entry): as above

| SMILES | pKB [1] | pKB [2] | EC50 (Substance-P receptor) | EC50 (Substance-K receptor) | pKB [3] |
| --- | --- | --- | --- | --- | --- |
| CSCC[C@@H](NC(=O)[C@H](CC(C)C)N1CCC2(CCCN2C(=O)[C@H](Cc2ccccc2)NC(=O)[C@H](Cc2ccccc2)NC(=O)CCCN)C1=O)C(N)=O (stereo partly specified) | 5.66 | < 4.5 | – | – | – |
| CC(C)C[C@@H](C(=O)NC(CCc1ccccc1)C(N)=O)N1CCC2(CCCN2C(=O)[C@H](Cc2ccccc2)NC(=O)[C@H](Cc2ccccc2)NC(=O)CCCN)C1=O (stereo partly specified) | 6.64 | 5.84 | – | – | – |
| CC(C)C[C@@H](C(=O)N[C@H](CC1CCCCC1)C(N)=O)N1CCC2(CCCN2C(=O)[C@H](Cc2ccccc2)NC(=O)[C@H](Cc2ccccc2)NC(=O)CCCN)C1=O (stereo partly specified) | 6.43 | 5.86 | – | – | – |
| CC(C)C[C@H](NC(=O)CNC(=O)[C@H](Cc1ccccc1)NC(=O)[C@H](Cc1ccccc1)NC(=O)CCCN)C(=O)N[C@@H](Cc1c[nH]c2ccccc12)C(N)=O (H-[GABA]FFGLW-NH2) | – | – | 4.38 µM | > 16 µM | – |
| CC(C)C[C@@H](C(=O)NC(Cc1c[nH]c2ccccc12)C(N)=O)N1CCC2(CCCN2C(=O)[C@H](Cc2ccccc2)NC(=O)[C@H](Cc2ccccc2)NC(=O)CCCN)C1=O (stereo partly specified) | 6.62 | 5.27 | – | – | – |
| CNC(=O)[C@H](CC(C)C)N1CCC2(CCCN2C(=O)[C@H](Cc2ccccc2)NC(=O)[C@H](Cc2ccccc2)NC(=O)CCCN)C1=O (stereo partly specified) | < 4.5 | < 4.5 | – | – | – |
| CSCC[C@H](NC(=O)[C@H](CC(C)C)N1CCC2(CCCN2C(=O)[C@H](Cc2ccccc2)NC(=O)[C@H](Cc2ccccc2)NC(=O)CCCN)C1=O)C(N)=O (stereo partly specified) | 5.6 | – | – | – | Partial agonist |
| CC(C)C[C@@H](C(=O)N[C@H](Cc1ccccc1)C(N)=O)N1CCC2(CCCN2C(=O)[C@H](Cc2ccccc2)NC(=O)[C@H](Cc2ccccc2)NC(=O)CCCN)C1=O (stereo partly specified) | 6.28 | 5.36 | – | – | – |
